Compounds with a hit are over-represented: about 3.1% of the library has one in this group of screens.
LEDGF integ inh: blocks HIV-1 LEDGF/p75-dependent DNA integration | TR-FRET IN-LEDGF/p75 DNA integration, Eu/Cy5 | inhibition, % at 3.7 µM | hit rate 0.64% among 370,000;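 active = inhibition above the screen-wide mean plus 3 SD, cut at about 13% in these data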;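 also: signal is the Cy5 over europium emission ratio at 671 and 618 nm; 0% = plate median of compound wells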
ABHD5-PLIN5 inh: ABHD5-PLIN5 protein interaction inhibition | Q00G26+Q8WTS1 | Split G. princeps luciferase complementation, luminescence, 4 h | inhibition, % at 4 µM | hit rate 0.78% among 360,000;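 active = inhibition above the mean inhibition across every tested compound plus 3 SD, cut at about 22% in these data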;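 also: 0% = DMSO only wells and the 100% control is not disclosed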
MBD2 DNA inh: blocks human MBD2 binding to methylated DNA. Q9UBB5. TR-FRET, MBD2 binding to methylated oligonucleotide. inhibition, % at 4.4 µM. hit rate 0.31% among 370,000. AID 686964; in the data active = inhibition above about 13%
RBBP9 inh: human RBBP9 hydrolase inhibition | recombinant RBBP9, FP-Rh probe fluorescence polarization | hit rate 0.2% among 220,000 | AID 1515 | O75884 | inhibition, % at 7.94 µM;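 active = inhibition above the campaign mean of all tested compounds plus 3 SD, cut at about 14% in these data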;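 also: plate controls were DMSO wells with RBBP9 for no effect and wells lacking RBBP9 protein for full effect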
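Measured by: FP readout at 525/598 nm; material: recombinant human RBBP9; also added: Serine-hydrolase probe FP-Rh, 375 nM pre-mixing; medium: Tris buffer pH 8.0, NaCl, Pluronic; replication: one well per compound; doses: one concentration, 7.94 µM nominal, 0.794% DMSO; timing: preincubation 30 min plus labeling 45 min at 25 °C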
UHRF1 MBD2 ctr: UHRF1 methyl-DNA binding inhibition. inhibition, % at 4.4 µM. UHRF1 binding to methylated oligo, TR-FRET. AID 687016. hit rate 0.75% among 370,000; in the data active = inhibition above about 21%;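 also: UHRF1 SRA domain binding a hemimethylated CpG hairpin DNA probe; 0% = median of test compound wells and 100% = reference inhibitor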
Target sequence (Q96T88 whole entry, looked up, the tested form may be a part): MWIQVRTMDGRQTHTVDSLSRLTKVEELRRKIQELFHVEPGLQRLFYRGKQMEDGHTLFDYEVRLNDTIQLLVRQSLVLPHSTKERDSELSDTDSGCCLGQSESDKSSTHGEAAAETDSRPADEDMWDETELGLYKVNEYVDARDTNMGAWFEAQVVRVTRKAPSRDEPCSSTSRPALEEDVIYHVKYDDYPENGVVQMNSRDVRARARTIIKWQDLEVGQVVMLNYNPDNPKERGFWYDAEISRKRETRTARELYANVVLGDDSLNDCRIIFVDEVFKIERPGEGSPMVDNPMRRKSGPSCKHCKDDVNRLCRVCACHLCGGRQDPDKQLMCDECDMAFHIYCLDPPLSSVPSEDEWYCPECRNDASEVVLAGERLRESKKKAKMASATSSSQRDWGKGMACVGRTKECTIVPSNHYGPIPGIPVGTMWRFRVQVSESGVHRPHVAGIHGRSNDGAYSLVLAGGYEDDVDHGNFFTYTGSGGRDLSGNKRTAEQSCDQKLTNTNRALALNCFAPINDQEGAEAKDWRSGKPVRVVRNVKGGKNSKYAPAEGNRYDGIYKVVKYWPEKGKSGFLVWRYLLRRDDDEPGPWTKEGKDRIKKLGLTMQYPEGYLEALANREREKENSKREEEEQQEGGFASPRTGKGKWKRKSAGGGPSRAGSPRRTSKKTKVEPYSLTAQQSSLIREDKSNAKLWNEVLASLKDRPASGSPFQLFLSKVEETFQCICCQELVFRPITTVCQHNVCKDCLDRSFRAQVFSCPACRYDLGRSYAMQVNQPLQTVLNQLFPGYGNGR
PRMT1 inh: PRMT1 (human) inhibition, primary screen; Q99873; recombinant PRMT1, activity-based probe fluorescence polarization; inhibition, % at 2.79 µM; hit rate 1.3% among 370,000;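 active = inhibition above about 21% made by adding two undisclosed values, limit read from the data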
An asterisk follows results filed as active; i = inactive; nt = not tested or not shown; + = active, no number.

SMILES	LEDGF integ inh	ABHD5-PLIN5 inh	MBD2 DNA inh	RBBP9 inh	UHRF1 MBD2 ctr	PRMT1 inh
COc1ccc2c3c(cccc13)N(C)N=C2C	13	-13	-3	-7	4	48*
COc1ccc(C(CC(=O)c2ccc(C)cc2)Sc2ccccc2N)cc1 (configuration not stated)	1	-4	-2	nt	3	24*
COC(=O)[C@]12C[C@H](CC(=O)NCCCCc3ccccc3)C(=O)N(CCC3=CCCCC3)C1=C[C@H](C1CCCC1)O[C@@H]2C	0	nt	-3	nt	1	3
O=C(CC1S/C(=N/N=C/c2ccco2)NC1=O)Nc1cccc(Cl)c1Cl (configuration not stated)	1	10	-6	-5	-5	22*
C#CCOCCOCCOCCNc1nc(N2CCN(C(=O)CCCCCCCCCCNC(=O)[C@H](CCCCN)n3cc(CCO)nn3)CC2)nc(N2CCN(C(=O)CCCCCCCCCCNC(=O)[C@H](CCCN=C(N)N)n3cc(C[C@@H](C)CC)nn3)CC2)n1	nt	50*	nt	nt	nt	nt
Cc1nc2sc(C(c3ccco3)N3CCN(c4ccccc4)CC3)c(O)n2n1 (configuration not stated)	-2	2	3	-3	6	7
CCc1nnc(NC(=O)CN2C(=O)/C(=C/c3cc(OC)c(OC)c(OC)c3)SC2=S)s1	-3	-15	1	-3	-8	21*
COc1ccc(NC(=O)/C(Cl)=C(/Cl)S(=O)(=O)Cc2ccc(C)cc2)cn1	nt	64*	nt	-7	nt	nt
COc1ccc(N2CCN(C(=O)CN(c3ccc(OC)cc3)S(=O)(=O)c3ccccc3)CC2)cc1	6	0	8	nt	31*	4
O=C(O)c1cccc(-n2cccc2/C=C2/NC(=O)N(c3cccc(Cl)c3)C2=O)c1	8	10	8	-2	27*	2
CCN1CCCCC(NC(=O)COCc2ccccc2)C1=O (configuration not stated)	1	nt	-1	nt	-3	3
COc1ccc(N2CCN(CCCNC(=O)CCc3ccc(F)cc3)CC2)cc1	-2	nt	3	nt	-1	0
C/C(=N/Nc1ncc(Br)cn1)c1ccc(Br)cc1	2	-5	-1	nt	-3	-2
CC(C)c1cc2c(c(O)c1O)[C@@]13CCCC(C)(C)C1CC2OC3=O (some centres not stated)	-5	-3	3	nt	-5	36*
O=C1C=C(c2ccccc2Oc2ccccc2)C[C@@H](c2ccc(F)cc2)C1	4	-9	11	nt	22*	-1
COc1cc(-c2nnc(SCC(=O)N3C(C)CCCC3C)o2)cc(OC)c1OC (configuration not stated)	6	nt	-4	nt	0	-5
Cc1cccc(-c2nnc3n2N=C(c2ccccc2)CS3)c1	2	3	7	-9	4	2
Cc1ccc(S(=O)(=O)N2CN(Cc3ccco3)c3nc4ccccc4nc32)cc1	1	7	-6	-1	-1	10
Cc1cc(C)cc(NC(=O)/C=C/c2ccc([N+](=O)[O-])s2)c1	0	0	0	-1	-1	-2
O=C(NCCc1ccccc1Cl)[C@@H]1CCCN1C(=O)[C@@H](NC(=O)N1CCOCC1)C1CCCCC1	-2	nt	-5	nt	0	7
C=CCN1[C@H](C)COc2cc(N3CCCC3)ccc2S1(=O)=O	-4	nt	-3	nt	0	-2
CCOC(=O)c1nc2cc3n(c(C)c-2c1C)C(C)C(C)=C3C (configuration not stated)	3	-5	2	-2	23*	3
O=C(Nc1cccc([N+](=O)[O-])c1)c1ccncc1	-5	2	6	-10	-2	0
Cc1ccc(S(=O)(=O)OCC(=O)Nc2ccc(C(=O)O)c(O)c2)cc1	15*	3	8	nt	8	21*
Cn1nnc2sc3c(c2c1=O)CCCC3	5	-9	-4	-8	4	22*
SMILES	LEDGF integ inh	ABHD5-PLIN5 inh	MBD2 DNA inh	RBBP9 inh	UHRF1 MBD2 ctr	PRMT1 inh
O=C(N/N=C/c1cc2c(cc1[N+](=O)[O-])OCO2)c1ccc2c(c1)OCO2	6	0	6	nt	2	16
Cc1cc(C(=O)OCC(=O)NC2CC2)ccc1[N+](=O)[O-]	-2	-7	4	nt	80*	1
O=C(O)c1ccc(N2C(=O)CC(N3CCN(c4cccc(C(F)(F)F)c4)CC3)C2=O)cc1 (configuration not stated)	-3	-4	1	nt	4	17
COC(=O)[C@]1(Sc2ccc(C)cc2)CC(=O)N[C@@H]1c1ccco1	-3	3	2	nt	3	21*
CCOC(=O)C1=CN(Cc2ccco2)S(=O)(=O)N(C)C1c1ccc2ccccc2c1 (configuration not stated)	-2	17	4	nt	0	10
CCC(=O)N(Cc1cc2cc(OC)ccc2[nH]c1=O)c1ccccc1OC	0	4	0	nt	2	-1
NC(=O)N/N=C/c1coc2ccc3ccccc3c2c1=O	0	-3	-2	-2	-5	0
CC(NC(=O)CCc1nnc(-c2ccc(-c3ccccc3)cc2)o1)c1nc2ccccc2[nH]1 (configuration not stated)	-4	3	1	-9	23*	4
COc1cccc2c(SCC(=O)N/N=C/c3ccc(O)c(O)c3)cc(C)nc12	10	-1	0	-10	8	29*
O=C(N/N=C/C=C/c1ccccc1[N+](=O)[O-])c1cccs1	5	-3	-2	-2	-1	-4
CCCc1cc(=O)[nH]c(SCC(=O)NC2(C#N)CCCCC2)n1	1	-9	11	nt	27*	3
COc1ccc(/C=C(\NC(=O)/C=C/c2ccco2)C(=O)NCCc2nc3ccccc3[nH]2)cc1	1	23*	-4	4	-1	6
COC(=O)c1ccc(S(=O)(=O)N2CCC(NC(=O)CCc3ccccc3)CC2)cc1	1	nt	-1	nt	0	2
O=C(Nc1ccccc1N1CCOCC1)c1cnccn1	4	-5	-2	1	37*	0
O=C(CSc1nnc(-c2ccc(F)cc2)o1)NC1CCCCC1	-4	1	4	-7	35*	4
CCn1c(SCC(=O)NCc2ccc3c(c2)OCO3)nc2c(c1=O)SCC2	18*	-9	-3	nt	1	0
CC(=O)c1coc2c1cc(O)c1ccccc12	-2	2	-3	-7	1	2
NNC(=O)Nc1cccc(C(F)(F)F)c1	-3	-6	0	0	-1	8
COC(=O)c1ccccc1-c1c2ccc(=N)cc-2oc2cc(N)ccc12	1	-1	-436	nt	i	+
CCN(CCCNc1cc2c(c(N)c1S(=O)(=O)O)C(=O)c1ccccc1C2=O)c1ccccc1	-2	15	1	nt	19	23*
C#CCNC(=O)C[C@H]1C[C@@]2(C(=O)OC)C(=C[C@H](C(C)C)O[C@@H]2C2CC2)N(CCC2=CCCCC2)C1=O	-4	nt	-3	nt	0	-3

Screening results from PubChem.
